Source: PubChem
Sampled rows, rich in hits. Any-hit rate of the full collection: about 29%.
CYP2C9 inhib – blockers of cytochrome P450 2C9 activity – biochemical, luminescence, ADME assay, primary screen; inhibition, % at 5 µM; 96,000 compounds, 20% hits; P11712; AID 777, 2007; CYP2C9 Supersomes, luciferin-H conversion;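 active means blocking of liver enzyme CYP2C9 beyond about 50% at 5 µM, limit read from the data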
Ecoli tolC – growth inhibitors of E. coli tolC mutant, primary screen, strain BW25113 ΔtolC::kan, 384-well; OD615; growth inhibition, % at 10 µM (by protocol); 65,000 compounds, 2.2% hits; AID 573, 2007;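 active means growth inhibition at or above a cutoff equal to the mean over every tested compound plus 3 SD, cut at about 60% in these data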;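 further: growth measured after 20 h incubation at 37 °C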
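Test system: E. coli BW25113 ΔtolC::kan bacteria; incubation: 37 °C, 20 h exposure; medium: LB broth supplemented with 50 µg/mL kanamycin; read-out basis: percent growth inhibition; signal: A615 absorbance measurement; compound: 10 µM final, single dose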
E coli WT exp – growth inhibitors of wild-type E. coli, primary screen, strain BW25113, expanded library, OD600; OD600 absorbance; growth inhibition, % at 100 µM; 98,000 compounds, 0.15% hits; AID 710, 2007;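 active means growth inhibition above about 50% at one test dose, limit read from the data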;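 further: growth measured after 20 h incubation at 37 °C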
CYP2C19 act – human CYP2C19 activators, primary screen, biochemical, luminescence. recombinant CYP2C19, luciferin-H EGE luminescence; hits give high values; 0 = fully inhibited enzyme, 1 = untreated enzyme. Cytochrome P450 2C19 (Homo sapiens), P33261. activation factor at 5 µM. AID 1025, 2008. 96,000 tested, under 10 active;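 active means activation factor of at least 2 at 5 µM in the primary screen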
Target sequence (P33261 whole entry, looked up): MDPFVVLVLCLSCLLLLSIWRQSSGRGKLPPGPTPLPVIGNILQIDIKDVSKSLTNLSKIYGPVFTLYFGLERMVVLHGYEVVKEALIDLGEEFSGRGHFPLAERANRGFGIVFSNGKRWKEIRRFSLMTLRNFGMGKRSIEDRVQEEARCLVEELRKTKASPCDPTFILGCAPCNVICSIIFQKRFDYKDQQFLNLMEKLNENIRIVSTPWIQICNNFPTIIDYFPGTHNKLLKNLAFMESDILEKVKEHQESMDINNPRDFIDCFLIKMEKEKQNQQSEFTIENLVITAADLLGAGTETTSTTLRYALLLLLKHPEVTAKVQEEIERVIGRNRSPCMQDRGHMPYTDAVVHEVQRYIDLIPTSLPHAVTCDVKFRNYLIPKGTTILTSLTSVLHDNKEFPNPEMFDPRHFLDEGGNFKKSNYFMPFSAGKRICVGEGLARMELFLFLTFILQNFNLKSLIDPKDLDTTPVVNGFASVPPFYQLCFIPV
CYP2C19 inhib – blockers of cytochrome P450 2C19 activity – biochemical, luminescence, ADME assay, primary screen. P33261. CYP2C19 Supersomes, luciferin-H EGE luminescence, 30 min. inhibition, % at 5 µM. 96,000 compounds, 21% hits;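 active means CYP2C19 inhibition above a set limit at 5 µM in the primary screen, cut at about 50% in these data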
CYP2C9 activ – human CYP2C9 activators, primary screen, biochemical, luminescence; AID 1024, 2008; 96,000 compounds, 1.4% hits; recombinant CYP2C9, luciferin-H conversion; hits give high values; factor 1 = untreated enzyme, 0 = blocked; activation factor at 5 µM;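 active means activation factor of 2 or more for CYP2C9 at a 5 µM dose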
A number is an active result; i = inactive; nt = not tested or not shown.

SMILES	CYP2C9 inhib	Ecoli tolC	E coli WT exp	CYP2C19 act	CYP2C19 inhib	CYP2C9 activ
CCN(CC)S(=O)(=O)c1cccc(NC(=O)C2SC(=Nc3ccc(C)cc3C)C(C(=O)NCC3CCCO3)=C2N)c1 (stereo unspecified)	93	nt	i	i	62	i
Nc1cc(=O)nc(SCC(=O)NC2CCCCC2)n1-c1ccccc1	i	i	i	i	i	i
C=CCSC1=C(C#N)C(c2ccc(OCC)cc2)CC(=O)N1 (stereo unspecified)	65	i	i	i	82	i
CC(C)(C)C(=O)Nc1cccc(-c2nc3ccccc3[nH]2)c1	85	nt	i	i	53	i
CC(=O)c1cccc(NC(=O)c2cc3nc(C)cc(C)n3n2)c1	i	i	i	i	i	i
CCOC(=O)Cn1c(=O)n(Cc2ccco2)c(=O)c2ccc(C(=O)NC3CCCC3)cc21	i	nt	i	i	i	i
Cc1ccc(S(=O)(=O)N(CC(O)CN2CCCC2)c2ccccc2)cc1 (stereo unspecified)	i	i	i	i	i	i
CCS(=O)(=O)N1Cc2ccccc2CC1C(=O)N1CCN(c2cccc(C)c2C)CC1 (stereo unspecified)	58	i	i	i	64	i
CCOC(=O)CSc1nc2cc(OC)ccc2cc1C#N	89	i	i	i	i	i
CCOC(=O)CN1C(=O)C(O)(c2c(C)[nH]c3ccccc23)c2ccccc21 (stereo unspecified)	94	i	i	i	99	i
CCOc1ccc2nc(NC(=O)Nc3ccccc3)sc2c1	i	nt	i	i	i	i
COc1ccc(C(c2sc3nc(C)nn3c2O)N2CCC3(CC2)OCCO3)cc1 (stereo unspecified)	i	i	i	i	i	i
Cc1cccc2cc(CN(Cc3nnnn3C3CCCC3)C3CCCCC3)c(=O)[nH]c12	nt	i	nt	nt	nt	nt
O=C(CSc1nc(Nc2ccccc2)nc(N2CCOCC2)n1)Nc1ccc2c(c1)OCCO2	60.4	i	i	i	61.1	i
CCOC(=O)c1[nH]c(C)c(C(=O)NCCc2ccc(OC)cc2)c1C	71.6	i	i	i	i	i
Cc1noc(C)c1COc1cccc(C(=O)Oc2ccc3c(c2)OCO3)c1	88	i	i	i	67	i
CCOC(=O)N1CCC(NS(=O)(=O)c2cc(Br)cnc2N)CC1	78.7	i	i	i	i	i
Cc1ccc(C(=O)N/C(=C/c2ccc(-c3cc(C(F)(F)F)ccc3Cl)o2)C(=O)NCc2cccnc2)cc1	58	nt	i	i	i	i
CCOc1ccc(NC(=O)CN(c2cc(C)cc(C)c2)S(=O)(=O)c2c(C)noc2C)cc1	nt	i	i	nt	nt	nt
Cc1ccc(CNC(=O)CCCC(=O)O)cc1	i	nt	i	i	i	i
COc1ccc(-c2cc(O)cc(O)c2)cc1	60	i	i	i	59	i
Cc1oc(/C=N/NC(=O)CN(c2ccccc2Br)S(C)(=O)=O)cc1Br	nt	nt	i	nt	nt	nt
C/C=C/C(=O)Nc1ccccc1Br	i	nt	i	i	i	i
COc1ccc(Cn2nnnc2C(c2cccs2)N2CCN(c3ccccc3)CC2)cc1 (stereo unspecified)	i	i	i	i	i	i
COc1ccc(-c2n[nH]c(=S)n2C2CCCCC2)cc1	i	i	i	i	78.7	i
SMILES	CYP2C9 inhib	Ecoli tolC	E coli WT exp	CYP2C19 act	CYP2C19 inhib	CYP2C9 activ
Cc1ccc(C)n1CCN1CCN(CC(=O)Nc2cc(C(F)(F)F)ccc2Cl)CC1	i	i	i	i	i	i
O=C(COC(=O)Cn1c(C(F)(F)F)nc2ccccc21)Nc1ccc2c(c1)OCCO2	i	nt	i	i	i	i
Cc1ccc(C(=O)Oc2ccccc2N2C(=O)C3CCC(C)CC3C2=O)cc1 (stereo unspecified)	58	nt	i	i	54	i
COc1ccc(-c2nc(CSCC(=O)NC3CCCc4ccccc43)c(C)o2)cc1 (stereo unspecified)	58.4	nt	i	i	62.7	i
O=C(CCS(=O)(=O)c1ccc(Br)s1)NC1CCCCCC1	i	nt	i	i	i	i
O=c1oc2c(CN3CCOCC3)c(O)ccc2c2c1CCCC2	i	i	i	i	i	2
CCOC(=O)/C(C#N)=C/c1ccc(OCC(=O)Nc2ccc(OC)cc2)c(OC)c1	59	nt	i	i	i	i
Cc1ccc(-c2cc(-c3ccccc3Cl)c(C#N)c(N)n2)o1	82	i	i	i	92	i
COc1ccccc1N(CN1CCCC1=O)C(=O)COc1ccccc1	i	i	i	i	i	i
C1CCC(c2nn3c(-c4n[nH]c5c4CCC5)nnc3s2)CC1	i	i	i	i	87	i
COc1cc(CNCc2ccccn2)ccc1OCc1cccc(Cl)c1	i	nt	i	i	83	i
CCOC(=O)N1CCC(N2C(=O)c3ccccc3C2Nc2c(C)cccc2C)CC1 (stereo unspecified)	94	nt	i	i	95	i
CC1CCCC(C)N1C(=O)CN1C(=O)C(C)(C)Oc2ccc(C(=O)NC3CCCCC3)cc21 (stereo unspecified)	i	84	i	i	i	i
CC(C)c1nc2ccccc2c2nnc(SCC(=O)NCc3ccco3)n12	76	i	i	i	98	i
COc1ccccc1C1N(c2ccc(F)cc2)C(=O)C2CCCN21 (stereo unspecified)	i	i	i	i	i	i
Cn1c(=O)oc2cc(S(=O)(=O)N3CCc4ccccc4C3)ccc21	i	i	i	i	51.5	i
Cc1nc2nc(C)n(-c3ccccc3)c2s1	i	i	i	i	i	i
COc1cccc(-c2nc(Cc3ccc(OC)c(OC)c3)no2)c1	i	i	i	i	57.5	i
Clc1ccc(-c2nnc3cccc(Cl)n23)c(Cl)c1	i	nt	i	i	i	i
COc1ccc(NC(=O)c2ccco2)cc1N	i	i	i	i	i	i
C=CCN1C(=O)/C(=C2/Sc3ccccc3N2C)SC1=Nc1c(C)n[nH]c1C	i	i	i	i	i	i
Nn1c(SCC(=O)Nc2ccc(F)cc2F)nnc1-c1cccnc1	i	i	i	i	i	i
Cn1c(=O)[nH]c(=O)c2c1nc(NCCCn1ccnc1)n2CCOc1ccccc1	98	i	i	i	99	i
N#Cc1ccccc1Sc1ccccc1C(=O)Nc1ccccc1	i	nt	i	i	52	i
CC1(C)CC(=O)C2=C(C1)N(Cc1cccnc1)C(=O)C2(NC(=O)c1cccnc1)C(F)(F)F (stereo unspecified)	i	nt	i	i	i	i
Cc1nc(Nc2ccc(S(N)(=O)=O)cc2)oc1C	i	i	i	i	i	i
Cc1ccc(C)c(NS(=O)(=O)c2cc(C(=O)Nc3cccc(N(C)S(C)(=O)=O)c3)ccc2C)c1	79	nt	i	i	i	i
